Published values of several laboratories.
Each line is one published result; the experiments were not run side by side.
Technique: competition with immobilised ligand
RPS6KA3 C-terminal kinase domain: Ribosomal protein S6 kinase alpha-3, C-terminal kinase domain (RPS6KA3, Homo sapiens, UniProt P51812)
RPS6KA3 N-terminal kinase domain: Ribosomal protein S6 kinase alpha-3, N-terminal kinase domain (RPS6KA3, Homo sapiens, UniProt P51812)

Compound | target | observed | tested at | remaining binding
c1cncc(-c2cccc(Nc3nccc(NC4CCCCC4)n3)c2)c1 | RPS6KA3 C-terminal kinase domain | binding | 10 µM | 79%
CCCOc1ccc([C@H]2[C@H](C(=O)O)[C@@H](c3ccc4c(c3)OCO4)CN2CC(=O)Nc2c(CC)cccc2CC)cc1 | RPS6KA3 N-terminal kinase domain | cell-free assay | 1 µM | 72%
O=C(c1ccc(Nc2ncc(Cl)c(-c3ccc(Cl)s3)n2)cc1)N1CCC(N2CCCC2)CC1 | RPS6KA3 C-terminal kinase domain | binding | 1 µM | 100%
C[C@H]1CCN(c2nccc(-c3cnn4ncccc34)n2)C1 | RPS6KA3 C-terminal kinase domain | binding | 1 µM | 93%
C[C@@H](c1ccc(-n2cnc3c(N)ncnc32)cc1)N1CCc2nn(C)c(Cc3ccccc3)c2C1=O | RPS6KA3 C-terminal kinase domain | binding | 0.1 µM | 94%
Cc1cnn2ncc(-c3ccnc(N(C)C)n3)c2c1 | RPS6KA3 C-terminal kinase domain | binding | 1 µM | 100%
CCc1ccccc1C(=O)Nc1n[nH]c2c(C)c(F)c(C3C(C#N)=C(C)N(C)C(C)=C3C#N)cc12 | RPS6KA3 N-terminal kinase domain | cell-free assay | 1 µM | 0.3%
CN(C)c1ncc(F)c(-c2cnn3ncccc23)n1 | RPS6KA3 C-terminal kinase domain | binding | 1 µM | 68%
COc1cnc(Nc2cccc(S(N)(=O)=O)c2)nc1N1CCN(c2ccccc2)CC1 | RPS6KA3 C-terminal kinase domain | binding | 1 µM | 81%
CN(C)c1nccc(-c2cnc3ncccn23)n1 | RPS6KA3 C-terminal kinase domain | binding | 1 µM | 78%
O=C(Nc1c[nH]nc1C(=O)NC1CCNCC1)c1cc(F)cc(F)c1 | RPS6KA3 N-terminal kinase domain | binding | 1 µM | 74%
Cc1c(NC(=O)c2cc(C(N)=O)nc3cc(F)ccc23)c(C(F)(F)F)nn1Cc1ccc(C(C)(C)C)cc1 | RPS6KA3 C-terminal kinase domain | cell-free assay | 1 µM | 100%
N#Cc1ccccc1CSc1nnc2c(n1)[nH]c1ccccc12 | RPS6KA3 N-terminal kinase domain | binding | 10 µM | 80%
O=C(c1ccc(Nc2ncc(Cl)c(-c3cc4ccccc4s3)n2)cc1)N1CCC(N2CCCC2)CC1 | RPS6KA3 N-terminal kinase domain | binding | 1 µM | 42%
C=CC(=O)N1CCC(C(=O)NCC(=O)N2CCN(c3nc(-c4cnc(N)nc4C(F)F)nc(N4CCOCC4)n3)CC2)CC1 | RPS6KA3 C-terminal kinase domain | binding | 1 µM | 63%
O=C(NCCCN1CCOCC1)c1ccc(Nc2nccc(-c3cc4ccccc4s3)n2)cc1 | RPS6KA3 N-terminal kinase domain | binding | 1 µM | 76%
CCN1CCN(Cc2ccc(C(=O)Nc3ccc(C)c(Oc4ccc5c(c4)CC(=O)N5)c3)cc2C(F)(F)F)CC1 | RPS6KA3 N-terminal kinase domain | binding | 1 µM | 100%

Compound | target | observed | tested at | remaining binding
O=C(Nc1ccc(Oc2ccc(F)cc2)cc1)N1CCc2ncccc2[C@H]1c1ccc(F)cc1 | RPS6KA3 C-terminal kinase domain | cell-free assay | 1 µM | 97%
Nc1ncc2c(n1)-c1c([nH]c3ccc(C#CC4CC4)cc13)CCCC2 | RPS6KA3 C-terminal kinase domain | binding | 1 µM | 100%
COc1ncc2cc3ccccc3nc2c1C#N | RPS6KA3 C-terminal kinase domain | cell-free assay | 5 µM | 96%
O=C(NCCCN1CCOCC1)c1ccc(Nc2ncc(Cl)c(-c3ccc(Cl)s3)n2)cc1 | RPS6KA3 N-terminal kinase domain | binding | 1 µM | 61%
Cc1noc([C@H]2C[C@@H](c3ccc(C(F)(F)F)cc3)CN(C(=O)N3CCS(=O)(=O)C3)C2)n1 | RPS6KA3 N-terminal kinase domain | cell-free assay | 1 µM | 100%
N[C@@H]1CCN(c2nccc(-c3cnn4ncccc34)n2)C1 | RPS6KA3 C-terminal kinase domain | binding | 1 µM | 41%
CNC(=O)[C@@H]1CC[C@@H](n2c(-c3ccc4cnccc4c3)nc3ccc(C(=O)NCc4cccc(C(N)=O)c4)cc32)C1 | RPS6KA3 N-terminal kinase domain | binding | 1 µM | 87%
C[C@H](c1ccnc(Nc2nc3ccc(-c4cc(N(C)C)ncn4)cc3[nH]2)c1)N1CCN(C(=O)CC(F)(F)F)CC1 | RPS6KA3 C-terminal kinase domain | cell-free assay | 0.1 µM | 100%
COc1cnc(Nc2cccc(S(N)(=O)=O)c2)nc1N1CCN(c2ccccc2)C(=O)C1 | RPS6KA3 N-terminal kinase domain | binding | 1 µM | 64%
O=C(NCC1CCOCC1)c1n[nH]cc1NC(=O)c1c(F)cccc1F | RPS6KA3 C-terminal kinase domain | binding | 1 µM | 98%
O=C(c1ccc(Nc2nccc(-c3cc4ccccc4s3)n2)cc1)N1CCC(N2CCCC2)CC1 | RPS6KA3 N-terminal kinase domain | binding | 1 µM | 78%
CN(CCCC(F)(F)F)c1nccc(-c2cnn3ncccc23)n1 | RPS6KA3 C-terminal kinase domain | binding | 1 µM | 100%
O=C1NC(c2ccccn2)Sc2ccccc21 (stereo not shown) | RPS6KA3 N-terminal kinase domain | cell-free assay | 1 µM | 72%
CN(C)c1nccc(-c2cnn3ncccc23)n1 | RPS6KA3 N-terminal kinase domain | binding | 1 µM | 82%
Cc1cnc(Nc2ccc(C(=O)N3CCC(N4CCCC4)CC3)cc2)nc1-c1cc2ccccc2s1 | RPS6KA3 C-terminal kinase domain | binding | 1 µM | 80%
O=C(O)[C@H]1[C@H](Cn2nnc3ccccc3c2=O)CC[C@@H]1C(=O)c1ccc(OCCC2CCOCC2)cc1 | RPS6KA3 N-terminal kinase domain | cell-free assay | 1 µM | 81%
FC(F)(F)Oc1cccc(-c2cnc3ccc(-c4ccncc4)nn23)c1 | RPS6KA3 C-terminal kinase domain | binding | 5 µM | 69%
